Measurements taken from ChEMBL document CHEMBL3271971, “Antineoplastic and biochemical properties of arylsulfonylhydrazones of 2-formylpyridine N-oxide” (J Med Chem, 1976).

Columns and labels:
Mus musculus [1] = test: Effect on DNA synthesis in tumor of CD-1 mouse allografted with mouse S180A cells assessed as [3H]-thymidine incorporation at 20 mg/kg, ip pretreated for 1 hr followed by radiotracer-addition measured after 1 hr relative to control; assay type: functional; conditions: route intraperitoneal
Method in brief: (§1)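 Sarcoma 180 ascites cells implanted 6 days earlier. Mice received a single ip dose of 10–80 mg/kg, then 1 h later an ip tracer: 200 μg thymidine-3H, 200 μg uridine-3H or 125 μg DL-leucine-14C. Tracer was incorporated for 1 h. Specific activity of tumor-cell DNA, RNA or protein is expressed as % of untreated controls. Values are means of 4-16 mice, each analyzed separately.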

[2] = Antineoplastic activity against mouse S180A cells allografted in CD-1 mouse assessed as average survival at 40 mg/kg administered qd for 6 days (reference value: 12.9 +/- 1.2 days); assay type: functional
Method in brief: (§2)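 Ascitic tumours were transplanted from an appropriate donor mouse carrying a 7-day tumour growth. Drug was given at 10–60 mg/kg/day for six consecutive days. Sensitivity was judged by prolongation of survival time relative to untreated tumour-bearing controls. Mice were weighed throughout, and percentage weight change from onset to end of therapy indicated toxicity.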

Mus musculus [3] = test: Toxicity in CD-1 mouse allografted with mouse S180A cells assessed as change in body weight at 40 mg/kg administered qd for 6 days (reference value: 23.2%); assay type: organism-based; set-up: dose 40 mg/kg; conditions: in vivo, 144 h
Mus musculus [4] = test: Effect on RNA synthesis in tumor of CD-1 mouse allografted with mouse S180A cells assessed as [3H]-uridine incorporation at 80 mg/kg, ip pretreated for 12 hrs followed by radiotracer-addition measured after 1 hr relative to control; assay type: functional; conditions: route intraperitoneal
Method in brief: (§3)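 Mice bearing 6-day Sarcoma 180 ascites implants received a single ip dose of 80 mg/kg. At the stated pretreatment time they were given ip tracer: 200 μg thymidine-3H, 200 μg uridine-3H or 125 μg DL-leucine-14C. After 1 h of incorporation, specific radioactivity of DNA, RNA or protein was read as % of control incorporation.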

Mus musculus [5] = test: Effect on RNA synthesis in tumor of CD-1 mouse allografted with mouse S180A cells assessed as [3H]-uridine incorporation at 10 mg/kg, ip pretreated for 1 hr followed by radiotracer-addition measured after 1 hr relative to control; assay type: functional; conditions: route intraperitoneal; method in brief: as §1
[6] = Antineoplastic activity against mouse Hepa129 cells allografted in C3H mouse assessed as average survival at 20 mg/kg administered qd for 6 days (reference value: 18 +/- 0.6 days); assay type: functional; method in brief: as §2
Mus musculus [7] = test: Toxicity in CD-1 mouse allografted with mouse EAC cells assessed as change in body weight at 20 mg/kg administered qd for 6 days (reference value: 26.8%); assay type: organism-based, Ehrlich; set-up: dose 20 mg/kg; conditions: in vivo, 144 h
Method in brief: (§4)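 Ascitic tumors were transplanted from a donor mouse bearing a 7-day tumor. Daily doses were given for six consecutive days. Percentage body-weight change from onset to termination of therapy served as the index of drug toxicity.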

Mus musculus [8] = test: Toxicity in C3H mouse allografted with mouse Hepa129 cells assessed as change in body weight at 60 mg/kg administered qd for 6 days (reference value: 13.5%); assay type: organism-based; set-up: dose 60 mg/kg; conditions: in vivo, 144 h; method in brief: as §4
[9] = Antineoplastic activity against mouse S180A cells allografted in CD-1 mouse assessed as maximum dose required for increase in mouse survival administered qd for 6 days; assay type: functional
L1210 [10] = test: Antineoplastic activity against mouse L1210 cells allografted in BDF1 mouse assessed as average survival at 40 mg/kg administered qd for 6 days (reference value: 8.2 +/- 0.4 days); assay type: functional; method in brief: as §2
Mus musculus [11] = test: Effect on DNA synthesis in tumor of CD-1 mouse allografted with mouse S180A cells assessed as [3H]-thymidine incorporation at 80 mg/kg, ip pretreated for 1 hr followed by radiotracer-addition measured after 1 hr relative to control; assay type: functional; conditions: route intraperitoneal; method in brief: as §1
L1210 [12] = test: Antineoplastic activity against mouse L1210 cells allografted in BDF1 mouse assessed as average survival at 20 mg/kg administered qd for 6 days (reference value: 8.2 +/- 0.4 days); assay type: functional; method in brief: as §2
[13] = Antineoplastic activity against mouse S180A cells allografted in CD-1 mouse assessed as mouse survival at 20 mg/kg administered qd for 6 days measured for 50 days relative to control; assay type: functional; method in brief: as §2
Ehrlich [14] = test: Antineoplastic activity against mouse EAC cells allografted in CD-1 mouse assessed as average survival at 60 mg/kg administered qd for 6 days (reference value: 14.4 +/- 1.2 days); assay type: functional; method in brief: as §2
Mus musculus [15] = test: Toxicity in BDF1 mouse allografted with mouse L1210 cells assessed as change in body weight at 60 mg/kg administered qd for 6 days (reference value: 13.6%); assay type: organism-based; set-up: dose 60 mg/kg; conditions: in vivo, 144 h; method in brief: as §4
Mus musculus [16] = test: Effect on protein synthesis in tumor of CD-1 mouse allografted with mouse S180A cells assessed as [14C]-leucine incorporation at 80 mg/kg, ip pretreated for 3 hrs followed by radiotracer-addition measured after 1 hr relative to control; assay type: functional; conditions: route intraperitoneal; method in brief: as §3
[17] = Antineoplastic activity against mouse Hepa129 cells allografted in C3H mouse assessed as mouse survival at 60 mg/kg administered qd for 6 days measured for 50 days relative to control; assay type: functional; method in brief: as §2
Mus musculus [18] = test: Effect on RNA synthesis in tumor of CD-1 mouse allografted with mouse S180A cells assessed as [3H]-uridine incorporation at 20 mg/kg, ip pretreated for 1 hr followed by radiotracer-addition measured after 1 hr relative to control; assay type: functional; conditions: route intraperitoneal; method in brief: as §1
Mus musculus [19] = test: Toxicity in CD-1 mouse allografted with mouse S180A cells assessed as change in body weight at 20 mg/kg administered qd for 6 days (reference value: 23.2%); assay type: organism-based; set-up: dose 20 mg/kg; conditions: in vivo, 144 h
Mus musculus [20] = test: Effect on DNA synthesis in tumor of CD-1 mouse allografted with mouse S180A cells assessed as [3H]-thymidine incorporation at 80 mg/kg, ip pretreated for 6 hrs followed by radiotracer-addition measured after 1 hr relative to control; assay type: functional; conditions: route intraperitoneal; method in brief: as §3
L1210 [21] = test: Antineoplastic activity against mouse L1210 cells allografted in BDF1 mouse assessed as average survival at 60 mg/kg administered qd for 6 days (reference value: 8.2 +/- 0.4 days); assay type: functional; method in brief: as §2
[22] = Antineoplastic activity against mouse S180A cells allografted in CD-1 mouse assessed as average survival at maximum effective dose administered qd for 6 days relative to control; assay type: functional
Method in brief: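 Sarcoma 180 ascites cells were transplanted from a donor mouse bearing a 7-day tumour. Each agent was tested at 10–60 mg/kg/day, once daily for six consecutive days, starting 24 h after transplantation, in groups of 5–10 mice. Pooled untreated controls totalled 40 mice. Mice surviving beyond 50 days were counted as 50-day survivors, and body-weight change over therapy served as the toxicity index.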

Mus musculus [23] = test: Toxicity in CD-1 mouse allografted with mouse S180A cells assessed as change in body weight at 60 mg/kg administered qd for 6 days (reference value: 23.2%); assay type: organism-based; set-up: dose 60 mg/kg; conditions: in vivo, 144 h
[24] = Antineoplastic activity against mouse Hepa129 cells allografted in C3H mouse assessed as average survival at 60 mg/kg administered qd for 6 days (reference value: 18 +/- 0.6 days); assay type: functional; method in brief: as §2
Ehrlich [25] = test: Antineoplastic activity against mouse EAC cells allografted in CD-1 mouse assessed as average survival at 20 mg/kg administered qd for 6 days (reference value: 14.4 +/- 1.2 days); assay type: functional; method in brief: as §2
Mus musculus [26] = test: Effect on protein synthesis in tumor of CD-1 mouse allografted with mouse S180A cells assessed as [14C]-leucine incorporation at 80 mg/kg, ip pretreated for 1 hr followed by radiotracer-addition measured after 1 hr relative to control; assay type: functional; conditions: route intraperitoneal; method in brief: as §1

Question: What does the source list for `Cc1ccc(S(=O)(=O)N/N=C/c2cccc[n+]2[O-])cc1`?
Answer: Activity (Mus musculus [1]): 71%; Survival [2]: 36.3 days; Activity (Mus musculus [3]): -3.1%; Activity (Mus musculus [4]): 102%; Activity (Mus musculus [5]): 74%; Survival [6]: 22.2 days; Activity (Mus musculus [7]): 2.4%; Activity (Mus musculus [8]): -1.6%; Activity [9]: 60 mg/kg; Survival (L1210 [10]): 9.2 days; Activity (Mus musculus [11]): 59%; Survival (L1210 [12]): 8.6 days; survival at 20 mg/kg [13]: 10%; Survival (Ehrlich [14]): 40.8 days; Activity (Mus musculus [15]): -5.8%; Activity (Mus musculus [16]): 70%; survival at 60 mg/kg [17]: 20%; Activity (Mus musculus [18]): 71%; Activity (Mus musculus [19]): 21.6%; Activity (Mus musculus [20]): 63%; Survival (L1210 [21]): 11.8 days; T/C [22]: 307%; Activity (Mus musculus [23]): -8%; Survival [24]: 29.4 days; Survival (Ehrlich [25]): 34.6 days; Activity (Mus musculus [26]): 73%
